Our source for the IC50 values is ChEMBL document CHEMBL1154747, “Synthesis and cytotoxic evaluation of beta-alkyl or beta-aryl-delta-methyl-alpha-methylene-delta-lactones. Comparison with the corresponding gamma-lactones” (Eur J Med Chem, 2010).

Holding throughout (assay type): functional, cell-based
One test deals with NALM-6. As to the kind of experiment: Cytotoxicity against human NALM6 cells after 48 hrs by MTT assay. The conditions noted are these: NALM-6, 48 h. In short, it runs like this:
(§1)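 HL-60 (promyelocytic) and NALM-6 (lymphoblastic) human leukemia cells in RPMI 1640 with 10% heat-inactivated FBS, streptomycin/penicillin, 37 °C, 5% CO2; exponentially growing cells seeded 8 × 10^3/well. Compounds from fresh DMSO stocks diluted in medium, 10^-7 to 10^-3 M, 46 h, then MTT 2 h; formazan dissolved in 20% SDS/50% DMF pH 4.7, A562/630. IC50 from concentration-response curves, ≥3 experiments.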

A further test has as its system L1210. Nature of the test: Cytotoxicity against mouse L1210 cells after 48 hrs by MTT assay. Conditions: L1210, 48 h. In a few lines: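 Mouse L-1210 leukemia cells in RPMI 1640 with 10% FCS, gentamycin 50 µg/mL and 0.02 M HEPES; seeded at 1.5 × 10^3 cells/mL, drug added after 24 h, then 48 h further incubation. Cell number relative to untreated control by tetrazolium dye method; IC50 from concentration-survival curves by non-linear (quasi-Newton) fitting, mean of at least three experiments.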

The next test concerns HL-60. Nature of the test: Cytotoxicity against human HL60 cells after 48 hrs by MTT assay. The conditions noted are these: HL-60, 48 h. In a few lines: as §1

As to `C=C1C(=O)OC(C)CC1c1ccccc1OC` (stereo not drawn), the IC50 in the test on NALM-6 came to 6.26 µM; in the test on L1210 it was 2.1 µM; in the test on HL-60 it was 6.44 µM.
For `C=C1C(=O)OC(C)CC1C(C)C` (stereo not drawn), in that order: 56.4 µM, 44.4 µM and 61.2 µM.
As for `C=C1C(=O)OC(C)CC1C1CCCCC1` (stereo not drawn), the IC50 with NALM-6 was 15.8 µM; in the test on L1210, 13 µM; in the test with HL-60, 40.6 µM.
Regarding `C=C1C(=O)OC(C)CC1c1ccc([N+](=O)[O-])cc1` (stereo not drawn), the values for the half-maximal inhibitory concentration (IC50) in the test on NALM-6, with L1210 and in the test with HL-60 were 3.42 µM, 1.2 µM and 6.12 µM, respectively.
For `C=C1C(=O)OC(C)CC1c1ccc(Br)cc1` (stereo not drawn), in that order: 4.51 µM, 1.75 µM and 4.77 µM.
Turning to `C=C1C(=O)OC(C)CC1c1ccc(OC)cc1` (stereo not drawn), the figures for the IC50 with NALM-6, in the test on L1210 and in the test on HL-60 were 5.76 µM, 0.8 µM and 5.95 µM, respectively.
For `C=C1C(=O)OC(C)CC1c1ccc2c(c1)OCO2` (stereo not drawn), in that order: 5.46 µM, 7 µM and 5.52 µM.
In the case of `C=C1C(=O)O[C@H](C)[C@@H]1c1ccc([N+](=O)[O-])cc1`, the IC50 was 3.77 µM in the test with NALM-6, 1.9 µM in the test with L1210 and 21.7 µM with HL-60.
Consider `C=C1C(=O)O[C@H](C)[C@@H]1c1ccc2c(c1)OCO2` (relative stereo), for which the IC50 in the test on NALM-6 was 4.7 µM; in the test with L1210 it was 1.4 µM; in the test on HL-60, 33.3 µM.
For `C=C1C(=O)O[C@H](C)[C@@H]1c1ccc(OC)cc1` (relative stereo), in that order: 5.59 µM, 4.4 µM and 4.82 µM.
The like results for `C=C1C(=O)O[C@H](C)[C@@H]1c1ccc(C)cc1` (relative stereo) were, in that order, 5.97 µM, 5.5 µM and 5.62 µM.
The like results for `C=C1C(=O)O[C@@H](C)[C@@H]1c1ccc(OC)cc1` (relative stereo) were, in that order, 5.42 µM, 1.95 µM and 5.56 µM.
Consider `C=C1C(=O)O[C@@H](C)[C@@H]1c1ccc(C)cc1` (relative stereo), for which the IC50 was determined as 4.39 µM with NALM-6, 1.5 µM with L1210 and 5.01 µM with HL-60.
As for `C=C1C(=O)O[C@H](C)[C@@H]1c1ccc(Br)cc1` (relative stereo), the IC50 in the test on NALM-6 worked out at 4.25 µM; in the test on L1210, 7.8 µM; in the test with HL-60 it was 4.28 µM.
For `C=C1C(=O)O[C@@H](C)[C@@H]1c1ccc2c(c1)OCO2` (relative stereo), in that order: 5 µM, 0.8 µM and 5.35 µM.
For `C=C1C(=O)O[C@@H](C)[C@@H]1c1ccc(Br)cc1` (relative stereo), in that order: 1.1 µM, 0.58 µM and 6.66 µM.
